pEC50, pIC50: −log10 of the molar value.
Experiments:
HeLa = test: Cytotoxicity against human HeLa-CD4-LTR-beta-gal cells after 24 hrs by ATPlite reagent based luminescence analysis; format: cell-based
[1] = biological target: Human immunodeficiency virus type 1 reverse transcriptase (Human immunodeficiency virus 1) (UniProt Q72547); test: Inhibition of RNase H function of HIV1 reverse transcriptase using DNA/RNA hybrid as substrate at 10 uM by fluorescence spectrometer analysis
How it was run: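 RNase H activity of HIV-1 RT was measured with an RNA/DNA hybrid substrate at 250 nM final, with 150–800 ng RT, in 50 mM Tris-HCl pH 8.0, 60 mM KCl, 10 mM MgCl2 and 1% DMSO, against DMSO-only wells. Fluorescence (ex 485/em 520 nm) was read each minute over 10 min at 37 °C. Percent inhibition at 10 μM = 100(v0−vi)/v0 from initial rates, run in triplicate.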

[2] = Selectivity index, ratio of CC50 for human HeLa-CD4-LTR-beta-gal cells to EC50 for HIV-1 3B infected in human HeLa-CD4-LTR-beta-gal cells; format: toxicity; conditions: read-out: Ratio CC50/EC50
[3] = test system: Human immunodeficiency virus 1; test: Antiviral activity against HIV-1 3B infected in human HeLa-CD4-LTR-beta-gal cells assessed as inhibition of viral replication by SpectraMax GEMINI-XS plate reader analysis; format: functional, organism-based; conditions: Human immunodeficiency virus 1, 3B
How it was run: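 HeLa-CD4-LTR-β-gal cells kept in DMEM, 10% serum, 0.5 mg/mL G418; seeded 10000 cells/well the day before. Drug 3-fold serially diluted over six points on cells (top 50 μM), then fresh medium or concentrated HIV-1(IIIB) supernatant added.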

[4] = biological target: T1, Human immunodeficiency virus type 1 integrase (Human immunodeficiency virus 1, UniProt Q7ZJM1)
T1 sequence (Q7ZJM1 whole entry): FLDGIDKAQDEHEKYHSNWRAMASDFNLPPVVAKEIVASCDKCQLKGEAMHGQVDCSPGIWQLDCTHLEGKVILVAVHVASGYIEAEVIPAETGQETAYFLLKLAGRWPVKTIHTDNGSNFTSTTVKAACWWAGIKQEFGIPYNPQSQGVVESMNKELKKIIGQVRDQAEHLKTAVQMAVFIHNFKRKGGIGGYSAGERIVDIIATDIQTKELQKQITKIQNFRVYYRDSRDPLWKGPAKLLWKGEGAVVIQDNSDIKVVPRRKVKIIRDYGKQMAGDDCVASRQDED

[5] = biological target: T1, Human immunodeficiency virus type 1 integrase; remark: listed apart in the source
[6] = biological target: Human immunodeficiency virus type 1 reverse transcriptase (Human immunodeficiency virus 1, UniProt Q72547); test: Inhibition of RNase H function of HIV1 reverse transcriptase using DNA/RNA hybrid as substrate by fluorescence spectrometer analysis

| Compound | CC50 (HeLa) [µM] | inhibition [1] [%] | selectivity ratio [2] | pEC50 [3] | pIC50 [4] | pIC50 [5] | pIC50 [6] |
| --- | --- | --- | --- | --- | --- | --- | --- |
| Cc1nnc(C(=O)NC(C)(C)c2nc(C(=O)NCc3ccc(F)cc3)c(O)c(=O)n2C)o1 | > 50 |  |  |  |  |  |  |
| CCOC(=O)/C(O)=C/C(=O)c1cn(Cc2ccccc2F)c2cc(Cl)ccc2c1=O | > 50 | 2.8 | > 4.5 | 4.96 |  |  |  |
| COc1cc2c(cc1Cc1cccc(Cl)c1F)c(=O)c(C(=O)O)cn2[C@H](CO)C(C)C | > 50 |  |  | 7.85 |  |  |  |
| CCOC(=O)/C(O)=C/C(=O)c1cn(Cc2ccc(F)cc2F)c2ccccc2c1=O | > 50 | 3 | > 86.2 | 6.24 | 5.66 |  |  |
| CCOC(=O)/C(O)=C/C(=O)c1cn(CCCCc2ccccc2)c2ccccc2c1=O |  | 19.4 |  | < 4.30 | 3.92 | < 3.48 |  |
| O=C(O)/C(O)=C/C(=O)c1cn(Cc2cc(F)ccc2F)c2ccccc2c1=O |  | 37 |  | < 4.30 | 5.49 |  | < 4.30 |
| CCOC(=O)/C(O)=C/C(=O)c1cn(Cc2cc(C)cc(C)c2)c2ccccc2c1=O |  | 21 |  | < 4.30 | 5.89 |  |  |
| CCOC(=O)/C(O)=C/C(=O)c1cn(Cc2ccc(O)cc2)c2ccccc2c1=O | > 50 | 26 | > 1.6 | 4.51 | 5.85 | < 3.48 |  |
| O=C(O)/C(O)=C/C(=O)c1cn(Cc2ccncc2)c2ccccc2c1=O |  | -2.6 |  | < 4.30 | 4.80 | < 3.00 |  |
| CCOC(=O)/C(O)=C/C(=O)c1cn(Cc2ccc(F)c(Cl)c2)c2ccccc2c1=O | > 50 | 18 | > 2.9 | 4.76 | 5.51 | 3.58 |  |
| O=C(O)/C(O)=C/C(=O)c1cn(Cc2ccc(F)cc2)c2cc(Cl)c(Cl)cc2c1=O |  |  |  |  |  | < 4.30 |  |
| CCOC(=O)/C(O)=C/C(=O)c1cn(Cc2ccncc2)c2ccccc2c1=O |  | -5.6 |  | < 4.30 | 4.85 | < 3.48 |  |
| CCOC(=O)/C(O)=C/C(=O)c1cn(Cc2ccccc2)c2ccccc2c1=O | > 50 | -3.3 | > 50 | 6.00 | 6.15 | < 3.00 |  |
| O=C(O)/C(O)=C/C(=O)c1cn(Cc2cccc(Cl)c2F)c2ccccc2c1=O | > 50 | 12 | > 2.1 | 4.63 | 7.74 | 5.76 |  |
| O=C(O)/C(O)=C/C(=O)c1cn(Cc2ccc([N+](=O)[O-])cc2)c2ccccc2c1=O |  |  |  | < 4.30 | 6.19 | 4.57 | 4.33 |
| CCOC(=O)/C(O)=C/C(=O)c1cn(Cc2ccc(OC)cc2)c2ccccc2c1=O |  | 10 |  | < 4.30 | < 4.43 | < 4.43 |  |
| O=C(O)/C(O)=C/C(=O)c1cn(Cc2ccc(Cl)cc2Cl)c2ccccc2c1=O |  |  |  | < 4.30 | 5.64 |  | 4.35 |
| O=C(O)/C(O)=C/C(=O)c1cn(Cc2cc(F)cc(F)c2)c2ccccc2c1=O |  | 30 |  | < 4.30 | 6.66 |  | < 4.30 |
| CCOC(=O)/C(O)=C/C(=O)c1cn(Cc2ccc(F)c(Cl)c2)c2c(Cl)cccc2c1=O |  | 24 |  | < 4.30 | 4.60 | < 3.48 |  |
| CCOC(=O)/C(O)=C/C(=O)c1cn(Cc2ccc(Cl)cc2Cl)c2ccccc2c1=O |  | 51 |  | < 4.30 | < 3.95 |  | < 4.30 |
| CCOC(=O)/C(O)=C/C(=O)c1cn(Cc2cccc(F)c2)c2ccccc2c1=O [RDS-1624] | > 50 | -9.4 | > 29.4 | 5.77 | 5.31 | < 4.91 |  |
| COc1cccc(Cn2cc(C(=O)/C=C(\O)C(=O)O)c(=O)c3ccccc32)c1 [RDS-2161] |  | 1.9 |  | < 4.30 | 6.85 | < 5.39 |  |
| O=C(O)/C(O)=C/C(=O)c1cn(Cc2ccc(F)c(Cl)c2)c2c(Cl)cccc2c1=O |  | 16 |  | 4.30 | 7.02 | 5.01 |  |
| O=C(O)/C(O)=C/C(=O)c1cn(Cc2ccccc2)c2ccccc2c1=O | > 50 | 9.6 |  | 4.81 | 7.47 | 5.40 |  |

| Compound | CC50 (HeLa) [µM] | inhibition [1] [%] | selectivity ratio [2] | pEC50 [3] | pIC50 [4] | pIC50 [5] | pIC50 [6] |
| --- | --- | --- | --- | --- | --- | --- | --- |
| CCOC(=O)/C(O)=C/C(=O)c1cn(Cc2ccccc2F)c2ccccc2c1=O | > 50 | 2.8 | > 33.4 | 5.82 | 6.55 | 3.90 |  |
| O=C(O)/C(O)=C/C(=O)c1cn(Cc2ccc3ccccc3c2)c2ccccc2c1=O | > 50 | 40.7 | > 10.4 | 5.32 | > 6.35 | 4.74 |  |
| CCOC(=O)/C(O)=C/C(=O)c1cn(Cc2ccc(C)cc2C)c2ccccc2c1=O |  | 33 |  | < 4.30 | < 3.95 |  | < 4.30 |
| O=C(O)/C(O)=C/C(=O)c1cn(Cc2cccc(F)c2)c2ccccc2c1=O | > 50 | 2.4 | > 1.8 | 4.55 | 7.82 | 5.34 |  |
| CCOC(=O)/C(O)=C/C(=O)c1cn(Cc2ccc([N+](=O)[O-])cc2)c2ccccc2c1=O |  | 31.9 |  | < 4.30 | < 4.43 | < 4.43 |  |
| CCOC(=O)/C(O)=C/C(=O)c1cn(Cc2ccccc2OC)c2ccccc2c1=O [20, RDS-2163] | > 50 | 11.4 | > 19.2 | 5.59 | 5.85 | < 3.48 |  |
| O=C(O)/C(O)=C/C(=O)c1cn(Cc2ccccc2F)c2c(Cl)cccc2c1=O |  | 45 |  | < 4.30 | 6.89 | 4.69 | < 4.30 |
| O=C(O)/C(O)=C/C(=O)c1cn(Cc2ccc(O)cc2)c2ccccc2c1=O |  |  |  | < 4.30 | 6.35 | < 4.43 | 5.02 |
| CCOC(=O)/C(O)=C/C(=O)c1cn(Cc2cccc(Cl)c2F)c2ccccc2c1=O | > 50 | 21 | > 5 | 5.00 | 5.97 | 5.97 |  |
| O=C(O)/C(O)=C/C(=O)c1cn(CCCCc2ccccc2)c2ccccc2c1=O |  | 33 |  | < 4.30 | > 6.35 | < 3.48 |  |
| CCOC(=O)/C(O)=C/C(=O)c1cn(Cc2cc(F)cc(F)c2)c2ccccc2c1=O | > 50 | 24 | > 1.5 | 4.49 | 4.96 |  |  |
| CCOC(=O)/C(O)=C/C(=O)c1cn(Cc2ccc3ccccc3c2)c2ccccc2c1=O |  | 29.7 |  | < 4.30 | 4.49 | < 3.48 |  |
| O=C(O)/C(O)=C/C(=O)c1cn(Cc2ccc3ccccc3n2)c2ccccc2c1=O |  | 16.4 |  | < 4.30 | 6.40 | 4.15 |  |
| CCOC(=O)/C(O)=C/C(=O)c1cn(Cc2ccc(F)c(F)c2)c2ccccc2c1=O | > 50 | 24 | > 5.1 | 5.01 | 5.26 |  |  |
| CCOC(=O)/C(O)=C/C(=O)c1cn(Cc2c(F)cccc2F)c2ccccc2c1=O | > 50 | 4.1 | > 250 | > 6.70 | 6.60 | < 4.91 |  |
| CCOC(=O)/C(O)=C/C(=O)c1cn(Cc2ccc3ccccc3n2)c2ccccc2c1=O |  | 4.4 |  | < 4.30 | 5.46 | < 3.00 |  |
| Cc1ccc(Cn2cc(C(=O)/C=C(\O)C(=O)O)c(=O)c3ccccc32)c(C)c1 |  |  |  | < 4.30 | 5.15 |  | 4.71 |
| CCOC(=O)/C(O)=C/C(=O)c1cn(Cc2cccc(OC)c2)c2ccccc2c1=O | 44 | 4.9 | 5.2 | 5.07 | 4.80 | < 3.48 |  |
| CCOC(=O)/C(O)=C/C(=O)c1cn(Cc2ccc(Cl)cc2)c2ccccc2c1=O |  | 16.1 |  | < 4.30 | < 4.43 | < 4.43 |  |
| O=C(O)/C(O)=C/C(=O)c1cn(Cc2c(Cl)cccc2Cl)c2ccccc2c1=O |  | 86.3 |  | < 4.30 | 6.57 |  | 5.00 |
| CCOC(=O)/C(O)=C/C(=O)c1cn(Cc2cc(F)ccc2F)c2ccccc2c1=O |  | 30 |  | < 4.30 | 5.43 |  |  |
| Cc1cc(C)cc(Cn2cc(C(=O)/C=C(\O)C(=O)O)c(=O)c3ccccc32)c1 |  |  |  | < 4.30 | 7.30 |  | 4.42 |
| O=C(O)/C(O)=C/C(=O)c1cn(Cc2ccc(F)c(Cl)c2)c2ccccc2c1=O |  | 25 |  | < 4.30 | 6.72 | 4.68 |  |

From ChEMBL document CHEMBL3580569, “N-Substituted Quinolinonyl Diketo Acid Derivatives as HIV Integrase Strand Transfer Inhibitors and Their Activity against RNase H Function of Reverse Transcriptase” (J Med Chem, 2015)
